Assay: Toxicity liver stage against HepG2, at 10uM
Format: cell-based
Parameters: test concentration 10 uM, cell line HepG2-A16-CD81EGFP
Settings: human, HepG2-A16-CD81EGFP cells; read-out: INHIBITION
Method in brief: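 Uninfected HepG2-A16-CD81EGFP cells, 3 × 10^3 per well, 1536-well, plated on prespotted compound at 10 μM final, parasite-free screening media added to match infected plates; puromycin 10 μM positive, DMSO 0.5% negative; run in parallel with 48 h PbLuc assay at 37 °C, 5% CO2; viability by CellTiter-Glo luminescence, normalized to controls.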

Structure (SMILES)	cytotoxicity at 10 µM [%]
CN(C)S(=O)(=O)N1CCC(c2ccnc(Nc3ccccn3)n2)C1 (stereo not drawn)	3.25
CC(C)OC(=O)NCc1ccc(NCc2cnn(C(C)(C)C)c2)cc1	-0.741
Cc1cc(C)n(CC(C)NCc2nc(-c3cccnc3)no2)n1 (stereo not drawn)	0.107
Cc1ccc(OCCNc2cccc(C(=O)N3CCOCC3)c2)cc1	4.14
COCCN(Cc1cnn(C)c1)C(=O)C1CCC(=O)N(C2CCCC2)C1 (stereo not drawn)	6.11
Cc1nc(CN(C)C2CCN(Cc3c(C)noc3C)C2)no1 (stereo not drawn)	6.66
Cc1ccncc1CN1CCOCC1c1[nH]ncc1C (stereo not drawn)	1.78
Cc1noc(C)c1C(=O)N1CCC2(CC1)CC(Oc1ccccc1)CO2 (stereo not drawn)	11.8
O=C(C1CCCO1)N1CCCC2(CCN(c3cccnc3)CC2)C1 (stereo not drawn)	2.68
O=C(c1cnc(COc2ccccc2)nc1O)N1CCOCC1	2.55
O=C(C1CCOC1)N1CCc2ncnc(NC3CCC3)c2CC1 (stereo not drawn)	-151
COc1cc(-c2cc(=O)[nH]cn2)cc(OC)c1OC	-12.5
Cc1nc(N(C)Cc2cccc(O)c2)nc2cc(S(C)(=O)=O)ccc12	-2.54
Cc1cc(C(=O)N2CCCCC2C)ccc1NC(=O)N1CCOCC1 (stereo not drawn)	7.02
Cc1nc(CO[C@H]2CN(Cc3ccccn3)[C@@H]3CCCO[C@H]23)cs1	1.33
CNc1ncccc1CN1CCCCC1c1ccnc(N)n1 (stereo not drawn)	-12.3
Cc1noc(C)c1CN1C[C@H](OCC2CC2)[C@H]2OCCC[C@H]21	-14.9
CC(=O)N[C@@H]1CN(Cc2ccccc2C(=O)O)C[C@H]1C(C)C	3.15
CC(C)C1CN(C(=O)c2cc(C3CC3)n[nH]2)CCC(=O)N1CC1CC1 (stereo not drawn)	-9.55
CC(C)c1cc(NC(CO)CO)n2nccc2n1	6.33
CC(C)COc1cncc(NCc2nnc3ccccn23)n1	13.1
O=C(NCCn1ccnc1)N1CCCC1c1ccc2c(c1)OCCO2 (stereo not drawn)	-8.16

Structure (SMILES)	cytotoxicity at 10 µM [%]
Cc1noc(C(C)N2CCc3[nH]c4ccc(Cl)cc4c3C2)n1 (stereo not drawn)	1.99
Cc1ccc(NC(=O)NC(C)C(=O)N2CCS(=O)(=O)CC2)cc1 (stereo not drawn)	-5.1
CCOc1no[n+]([O-])c1-c1ccccc1	-6.59
Cc1ncc2c(n1)CCN(Cc1ncc(C(C)(C)C)o1)C2	14
Cn1cccc1C(=O)N[C@H]1CN(Cc2ccoc2)[C@@H]2CCCO[C@H]12	-88.7
CCN(C(=O)NCCc1cccc(F)c1F)C(C)CS(C)(=O)=O (stereo not drawn)	11.9
O=C(Cc1cccnc1)N1C[C@@H]2CC[C@H]1CN(Cc1ccc(F)cc1)C2	4.54
CCOCC1CN(C(=O)c2cnccn2)Cc2cnn(CC3CC3)c21 (stereo not drawn)	-69.6
CCN(CC)C(=O)CCNC(=O)N(C)Cc1ccc(SC)c(OC)c1	-7.9
CCOCc1ncn2c1CN(C(=O)Nc1ccccc1)CC2	3.54
COc1cc(N2CCC3(CCN(Cc4csc(C)n4)C3=O)C2)ncn1 (stereo not drawn)	-104
O=C(O)[C@@H]1CN(Cc2nc3ncccn3n2)C[C@H]1c1cccc(F)c1	-10.6
O=C(N[C@@H]1CCC[C@@H](n2ccnc2)[C@@H]1O)c1ccc2c(c1)CCCC2	-11.3
COC(=O)C(C)(C)NC(=O)C1CC(=O)N(CC(F)(F)F)C1 (stereo not drawn)	-141
CNC(=O)C(CC(C)C)NC(=O)c1cccc(-c2nc(C)cs2)c1 (stereo not drawn)	14.5
O=C(Nc1cc(C(F)(F)F)c[nH]c1=O)C1CCCN1 (stereo not drawn)	-7.33
Cc1c(COc2ccccc2)cccc1NC(=O)N1CC[C@H](O)C1	13.7
CC(C)n1ncc2c1NC(=O)CSC2C(C)(C)C (stereo not drawn)	4.47
O=C1NC2(CCN(C(=O)N3CCOCC3)CC2)CC1c1cccnc1 (stereo not drawn)	-128
CC(C)(C)OC(=O)NCCc1csc(N2CCCC2)n1	24.9
CC(C)=CCN1CCN(C(=O)CSc2ccccn2)[C@H]2CS(=O)(=O)C[C@H]21	4.97
CC(Cn1cccn1)NC(=O)Nc1ccc(N(C)C)nc1 (stereo not drawn)	14.4

Structure (SMILES)	cytotoxicity at 10 µM [%]
CN(C)C(C(=O)N1CC(c2ccccn2)C1)c1cccc(F)c1 (stereo not drawn)	-0.95
COCC(=O)N1CCCn2c(CN3CCCCC3)nnc2C1	-15.8
O=C1N(c2cccnc2)CCC12CCCN(Cc1cccnc1)C2 (stereo not drawn)	0.951
COc1ccc(CC(C)(O)CNC(=O)c2cccs2)cc1 (stereo not drawn)	-4.69
O=C1NC(C(=O)NCc2cccnc2Oc2ccc(F)cc2F)CO1 (stereo not drawn)	-1.32
Cn1cc(C(=O)CC2CCCN2C(=O)c2ccc(Cl)cn2)cn1 (stereo not drawn)	-9.23
O=C1CC(c2cccs2)c2sc(C(=O)O)c(-c3ccccc3)c2N1 (stereo not drawn)	-1.66
CN(CCN1CCCC1=O)CC(c1cccs1)N1CCOCC1 (stereo not drawn)	1.52
CS(=O)(=O)N1C[C@@H](O)[C@H](N2CCN(c3ccccc3)CC2)C1	20.3
Cn1cc(C2CC3(CCN(C(=O)c4cccs4)CC3)NC2=O)cn1 (stereo not drawn)	1.27
CSCCC(O)C(=O)N(C)Cc1cnn(-c2ccc(F)cc2)c1 (stereo not drawn)	-5.36
CCOCC(O)CN1CCN(C(=O)C2CCCC2)CC1 (stereo not drawn)	-13
COCC(=O)N1CCC2(CC1)COC(COCc1ccccn1)C2 (stereo not drawn)	-128
Cc1ccc(CN(C)C(=O)CN2CCCC2Cn2cncn2)cc1 (stereo not drawn)	7.84
COc1cc(-c2cccc3c2OC(CN)C3)cc(OC)c1OC (stereo not drawn)	-42.6
Cn1ncc2c(NCCCOc3cccnc3)nc(C3CCCC3)nc21	2.94
C1CCC(c2nnc3sc(C4CCCO4)nn23)C1 (stereo not drawn)	8.61
Cc1cnn(C2(C(=O)O)CCN(c3ccnc4cc(Cl)ccc34)CC2)c1	-6.07
O=c1c2cn[nH]c2nc(SCCN2CCCC2)n1-c1ccccc1	-2.03
O=C(c1ccco1)N1CCC2(CCC(=O)N2Cc2ccncc2)CC1	1.29
CCC(CC)CN1C[C@@H]2OCCN(Cc3cnn(C)c3)[C@@H]2C1	-144
c1ccc(CCN2CCCC2c2cccc(Nc3nccs3)n2)cc1 (stereo not drawn)	8.91

Structure (SMILES)	cytotoxicity at 10 µM [%]
COc1c(C2CCCN2C(=O)c2cscn2)c(C)nn1C (stereo not drawn)	5.77
Cc1nn(C)c2ncc(CN3CCN(c4ncccn4)CC3)cc12	-0.234
CCc1cnc(CN(C)C2CCN(Cc3nnc(C4CC4)n3C)C2)o1 (stereo not drawn)	-5.09
Cc1ccc(-c2ncc(C(=O)N3CCN4CCCCC4C3)c(O)n2)cc1 (stereo not drawn)	-7.82
O=C(Cc1ccc(Cl)cc1)N[C@@H]1CCC[C@@H](O)[C@@H]1O	2.3
CCNc1ncc(C(=O)NC2COC3(CCCC3)C2)cn1 (stereo not drawn)	-4.53
Cn1nnc(C2(NC(=O)c3ccccc3)CCCC2)n1	-10.5
COCCNC(=O)CCN1C(=O)CC2(CCCC2)C1=O	2.34
CCn1nc(CC(C)C)cc1C(=O)N1CCN([C@H]2CCCC[C@@H]2O)CC1	-6.98
Cc1cc(Br)c(O)c(-c2nc(N3CCOCC3)sc2C)c1	74.4
Cc1noc(C)c1C(=O)N1CC[C@H]2C[C@@H](c3ccncn3)O[C@@H]2C1	-2.16
CCN(CC1CCOC1)S(=O)(=O)Cc1cc(Cl)ccc1OC (stereo not drawn)	3.1
CNC(=O)CN(C)C(=O)c1ccc(-c2nc(C)cs2)cc1	-7.77
COCC(=O)N1CCN(C(C)=O)C[C@@H]1C(=O)OC	2.43
CC(=O)N1CCCN(C(=O)CCc2c(C)noc2C)CC1	-6.38
CC(=O)NC[C@H]1COCc2nc3cc(S(C)(=O)=O)ccc3n21	0.722
Cc1nccn1-c1cc(CNC(=O)CCNC(=O)C2CCCC2)ccn1	-2.06
Cc1cnn(C2CN(CC(=O)NCC3(c4ccccc4)CCC3)C2)c1	-4.2
Cc1ccc(NC(=O)CSCc2cccnc2)nc1	-46.4
COC(=O)c1cc(C(=O)N2CCOCC2(C)C)n(-c2ccccc2)n1	-10.2
Cc1ccc(C(=O)NCC2COCCO2)c(=O)[nH]1 (stereo not drawn)	10.9
CN(Cc1ccco1)C[C@H]1OC[C@@H]2CCN(Cc3nccs3)C[C@@H]21	-5.9

Structure (SMILES)	cytotoxicity at 10 µM [%]
COCCCNC(=O)c1ccccc1-n1cc(CN(C)C)cn1	-22.4
Cc1nn(C)c(Cl)c1C(=O)NCC1(C(N)=O)CCOCC1	1.64
CCc1nc2n(n1)CC(NCC(=O)Nc1cc(C)on1)CC2 (stereo not drawn)	-7.21
O=C(CN1CCCCC1Cn1cncn1)NCCc1ccsc1 (stereo not drawn)	-6.19
CCN1CC2(CCN(C(=O)C(C)Oc3cccc(Cl)c3)CC2)OC1=O (stereo not drawn)	-4.68
Cc1ccc2nc(C)cc(C(=O)N3C[C@H]4CCC[C@@]4(CO)C3)c2c1	2.53
CC(=O)N1CC[C@H]2CC(=O)N(CCc3c[nH]cn3)CC[C@H]2C1	-2.77
Cn1ccnc1COc1ccc(NC(=O)CCC2CCCO2)cc1 (stereo not drawn)	4.34
O=C1CO[C@@H]2CN(Cc3ccsc3)C[C@H]2N1Cc1ccncc1	-73
O=C(CCNC(=O)c1ccccc1N1CCOCC1)NC1CCCC1	-17.8
O=C1c2cccnc2OC(CN2CCOCC2)CN1C1CCC1 (stereo not drawn)	-4.18
Cc1ccc(CN(C)c2nccc(-c3cn(C)nc3C)n2)o1	4.17
CN(C)[C@@H]1CCN(c2ncc(F)cn2)[C@H]1Cc1ccncc1	-1.96
COc1ccccc1CC(=O)N1CCC(OCc2cccnc2)CC1	4.87
Cc1nc(N2CCN(C(=O)c3ccc(O)cc3)CC2)c2cnn(C)c2n1	-4.91
CCC1CN(CC(=O)NCCN2CCCCCC2)c2ccccc2S1 (stereo not drawn)	-1.14
Cc1cc(N2CCOC(c3ccccn3)C2)nc(N)n1 (stereo not drawn)	4.4
CN(C)C(=O)c1nn(C)c2c1CN(Cc1ccc(F)cc1)C2	-9.88
NC(=O)Cn1ccnc1C1CCCN(Cc2nc3ccccc3s2)C1 (stereo not drawn)	-17
CC(=O)N1CCO[C@@H]2CN(C(=O)c3ccc4ncccc4c3)CC[C@@H]2C1	8.22
